ChEMBL document CHEMBL3576843, “Neopetrocyclamines A and B, polycyclic diamine alkaloids from the sponge Neopetrosia cf exigua” (2015)

Columns and labels:
Assay type in all cases: functional
UO-31 = experiment: Cytotoxicity against human UO31 cells after 48 hrs by XTT assay; settings: UO-31, 48 h
How it was run: (§1)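 Cells seeded at 5000/well in medium lacking phenol red and antibiotics, allowed 60 min to attach, then compound dilutions or DMSO solvent control added. Incubated 48 h with compound; viability measured by XTT proliferation assay per kit protocol; growth inhibition expressed as GI50.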

A498 = experiment: Cytotoxicity against human A498 cells after 48 hrs by XTT assay; settings: A498, 48 h; how it was run: as §1
SF-295 = experiment: Cytotoxicity against human SF295 cells after 48 hrs by XTT assay; settings: SF-295, 48 h; how it was run: as §1

Structure (SMILES) | GI50 (UO-31) | GI50 (A498) | GI50 (SF-295)
C1=C/[C@H]2[C@@H]3CCCC[C@H]3C[C@H]2NCCCN[C@@H]2C[C@@H]3CCCC[C@H]3[C@@H]2/C=C/1 | 3 µM | 2.9 µM | 0.8 µM
C1=C[C@H]2/C=C/CCCCC/C=C\CCN3C=[N+](CCC3)C[C@H]2[C@@H]2CCCC[C@@H]12 | > 20 µM | > 20 µM | > 20 µM
C1=C[C@H]2/C=C/CCCCC/C=C\CCNCCCNC[C@H]2[C@@H]2CCCC[C@@H]12 | > 20 µM | > 20 µM | > 20 µM
C1=C/[C@H]2[C@@H]3CCCC[C@H]3C[C@@H]2NCCCN[C@@H]2C[C@@H]3CCCC[C@H]3[C@@H]2/C=C/1 [HALICLONADIAMINE] | 8 µM | 5.9 µM | 6.3 µM
